Experimental data: PMC5935509 (Bioactive Materials, 2017)

Test system: HeLa cells
Assay: Cytotoxicity measurement, CCK-8 cell viability assay
Format: cell-based
Conditions: 24 h of incubation, mean, n = 4
Outline: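 HeLa cells seeded at 10⁴ cells/well. For the combination arm, anticancer drug was added first (final 1, 10 or 100 µM), then self-assembling peptide at final 16 or 26 µM, charge-matched between peptides. Peptide-alone wells received the same peptide levels. After 24 h, drug and peptide were removed and viability read by CCK-8 absorbance at 450 nm. Four replicates, mean ± SD.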

## COc1cccc2c1C(=O)c1c(O)c3c(c(O)c1C2=O)C[C@@](O)(C(=O)CO)C[C@@H]3O[C@H]1C[C@H](N)[C@H](O)[C@H](C)O1 [DOX, Doxorubicin]
1 μM DOX, K10 16 μM or K6 26 μM
  cell viability: 70%
100 μM DOX
  cell viability: 18%
